{
  "source": "paper PMC3782865",
  "about": "(Journal of medicinal chemistry, 2013)",
  "key": {"[1]": {"test_system": "trypsin-like (Tr-L) sites of purified 26S proteasomes from rabbit muscles", "experiment": "Inhibition of purified 26S proteasomes, trypsin-like sites", "assay_type": "biochemical", "details": "purified rabbit 26S proteasomes"}, "RPMI-8226 cells [2]": {"test_system": "RPMI-8226 cells", "details": "cited from earlier work"}, "[3]": {"molecular_target": "T1, proteasome caspase-like (Casp-L) sites in NCI-H929 and RPMI-8226 multiple myeloma cells (Homo sapiens, UniProt P28072)", "T1 sequence (P28072 1-239)": "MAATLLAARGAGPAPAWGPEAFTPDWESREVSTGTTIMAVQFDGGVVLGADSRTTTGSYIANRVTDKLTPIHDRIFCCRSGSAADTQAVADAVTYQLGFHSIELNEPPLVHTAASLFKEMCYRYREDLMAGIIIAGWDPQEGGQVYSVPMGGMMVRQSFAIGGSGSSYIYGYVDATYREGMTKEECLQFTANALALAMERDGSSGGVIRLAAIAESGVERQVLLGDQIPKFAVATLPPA", "assay_type": "cell-based"}, "[4]": {"test_system": "proteasome trypsin-like (Tr-L) sites in NCI-H929 and RPMI-8226 multiple myeloma cells", "assay_type": "cell-based", "details": "for IC50: ProteasomeGlo"}, "RPMI-8226 cells [5]": {"test_system": "RPMI-8226 cells", "experiment": "Viability of RPMI-8226 cells, Alamar Blue assay", "assay_type": "cell-based", "details": "for Toxicity to cells as a single agent: 4a 1 µM, 3 27 µM", "summary_of_the_method": "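RPMI-8226 myeloma cells grown in RPMI-1640 with 10% FBS, penicillin, streptomycin and plasmocin in a humidified 5% CO2 incubator. Cells were exposed to bortezomib or carfilzomib for 1 h, then to test compound (1 µM or 27 µM) or mock for 47 h. Viable cells were measured by Alamar Blue dye conversion. Mean ± SEM of three (bortezomib) or two to seven (carfilzomib) biological replicates.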"}, "[6]": {"molecular_target": "T2, proteasome trypsin-like sites (Mus musculus, UniProt P70195)", "T2 sequence (P70195 44-277)": "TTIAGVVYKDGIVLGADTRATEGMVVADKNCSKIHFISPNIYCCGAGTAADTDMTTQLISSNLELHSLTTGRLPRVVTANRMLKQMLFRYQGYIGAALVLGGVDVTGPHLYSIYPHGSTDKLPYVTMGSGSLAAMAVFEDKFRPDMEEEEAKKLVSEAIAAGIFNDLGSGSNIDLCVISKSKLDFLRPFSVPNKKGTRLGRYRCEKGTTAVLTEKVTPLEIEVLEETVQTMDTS", "experiment": "Inhibition of trypsin-like sites in mice", "assay_type": "in vivo", "details": "manuscript in preparation"}, "[7]": {"test_system": "cathepsins in NCI-H929 cells", "experiment": "Cathepsins activity assay", "assay_type": "cell-based", "details": "6 h treatment, Z-FR-amc", "summary_of_the_method": "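Treated and mock-treated cells were washed in PBS and permeabilised on ice with 0.05% digitonin in Tris-HCl pH 7.5 buffer. Cytosol was removed by centrifugation (15 min, 20 000g, 4 °C), and pellets were lysed in Bis-Tris pH 5.5/0.5% CHAPS. Protein-normalised acidic extracts were added to 40 µM substrate in phosphate buffer pH 6.0 with EDTA and DTT. Amc fluorescence was read continuously for 30 min, with rates taken from progress-curve slopes.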"}, "[8]": {"molecular_target": "proteasome active sites (β2, β5) in extracts of HEK-293T cells (Homo sapiens, UniProt P28074+Q99436)", "experiment": "Competition assays in HEK-293T cell lysate with activity-based probes", "assay_type": "biochemical", "details": "HEK-293 extracts"}, "[9]": {"details": "read-out: IC50 Tr-L, NCI-H929, NCI-H929 cells, 6 h treatment"}},
  "note": "Entries after “also recorded” stand apart in the source; their conditions may differ. Structures can show the parent of a compound that is named as a salt. Where two headings read alike, the source gives them in different places.",
  "data": [
    {"smiles": "CC(=O)N[C@@H](CC(C)C)C(=O)N[C@@H](CC(C)C)C(=O)N[C@@H](CCCNC(=N)N)C(=O)[C@@]1(C)CO1", "note": "[1a]", "values": [
      {"measurement": "IC50 (Chym-L)/IC50 (Tr-L)", "setting": "[1]", "value": ">30"}
    ]},
    {"smiles": "CC(=O)N[C@@H](CCCNC(=N)N)C(=O)N[C@@H](CC(C)C)C(=O)N[C@@H](CCCNC(=N)N)C(=O)[C@@]1(C)CO1", "note": "[compound 2]", "values": [
      {"measurement": "IC50 (Chym-L)/IC50 (Tr-L)", "setting": "[1]", "value": ">375"}
    ]},
    {"smiles": "Cc1c(O)cccc1C(=O)N[C@H](C(=O)N[C@@H](CO)C(=O)N[C@@H](CCCNC(=N)N)C(=O)[C@@]1(C)CO1)C(C)C", "note": "[compound 3]", "values": [
      {"measurement": "Toxicity to myeloma cells as a single agent", "setting": "RPMI-8226 cells [2]", "value": "not toxic"},
      {"measurement": "IC50", "setting": "[3]", "value": "> 30000", "unit": "nM"},
      {"measurement": "Treatment time to steady-state inhibition of trypsin-like activity", "setting": "[4]; RPMI-8226 cells", "value": "> 6", "unit": "h"},
      {"measurement": "IC50", "setting": "[4]; [9]", "value": 900, "unit": "nM"},
      {"measurement": "Toxicity to cells as a single agent", "setting": "RPMI-8226 cells [5]", "value": "no effect on cells when used as a single agent"}
    ]},
    {"smiles": "CC(C)C[C@H](NC(=O)[C@H](Cc1ccccc1)N=[N+]=[N-])C(=O)N[C@@H](CC(C)C)C(=O)N[C@H](/C=C/S(C)(=O)=O)Cc1ccc(CN)cc1", "note": "[compound 4a, N3Phe-Leu-Leu-Phe(4-CH2NH2)VS TFA Salt]", "values": [
      {"measurement": "Inhibition of trypsin-like sites in mice", "setting": "[6]", "value": "capable of inhibiting trypsin-like sites in mice"},
      {"measurement": "Treatment time to steady-state inhibition of trypsin-like activity", "setting": "[4]; RPMI-8226 cells", "value": 1, "unit": "h"},
      {"measurement": "Inhibition of cathepsins in cells", "setting": "[7]", "value": "Partial inhibition of cathepsins"},
      {"measurement": "Toxicity to cells as a single agent", "setting": "RPMI-8226 cells [5]", "value": "not toxic; also recorded: no effect on cells when used as a single agent"},
      {"measurement": "Sensitization to bortezomib", "setting": "RPMI-8226 cells [5]; bortezomib 1 h, then 47 h 4a (1 µM)", "value": "sensitized them to bortezomib"}
    ]},
    {"smiles": "Cc1c(O)cccc1C(=O)N[C@H](C(=O)N[C@@H](CO)C(=O)N[C@H](/C=C/S(C)(=O)=O)Cc1ccc(CN)cc1)C(C)C", "note": "[compound 8]", "values": [
      {"measurement": "IC50", "setting": "[3]", "value": "> 30000", "unit": "nM"},
      {"measurement": "Difference in inhibition of trypsin-like activity (IC50) between NCI-H929 and RPMI-8226 cells", "setting": "[4]; 6 h treatment", "value": "greater than 10 fold"},
      {"measurement": "IC50", "setting": "[4]; [9]", "value": 200, "unit": "nM"},
      {"measurement": "IC50", "setting": "[4]; read-out: IC50 Tr-L, RPMI-8226, RPMI-8226 cells, 6 h treatment", "value": 3200, "unit": "nM"},
      {"measurement": "Inhibition of cathepsins in cells", "setting": "[7]", "value": "did not cause any inhibition of cathepsins"}
    ]},
    {"smiles": "Cc1c(O)cccc1C(=O)N[C@H](C(=O)N[C@@H](CO)C(=O)N[C@H](/C=C/S(C)(=O)=O)Cc1ccc(N)cc1)C(C)C", "note": "[compound 9]", "values": [
      {"measurement": "IC50 (Chym-L)/IC50 (Tr-L)", "setting": "[1]", "value": "≪0.0067"}
    ]},
    {"smiles": "CC(C)C[C@H](NC(=O)[C@H](Cc1ccncc1)NC(=O)[C@H](Cc1ccccc1)N=[N+]=[N-])C(=O)N[C@H](/C=C/S(C)(=O)=O)Cc1ccc(CN)cc1", "note": "[compound 10]", "values": [
      {"measurement": "Inhibition of cathepsins in cells", "setting": "[7]", "value": "partly reduced cathepsin activity"}
    ]},
    {"smiles": "CC(C)C[C@H](NC(=O)[C@H](Cc1ccc(N)cc1)NC(=O)[C@H](Cc1ccccc1)N=[N+]=[N-])C(=O)N[C@H](/C=C/S(C)(=O)=O)Cc1ccc(CN)cc1", "note": "[compound 11]", "values": [
      {"measurement": "Inhibition of cathepsins in cells", "setting": "[7]", "value": "behaved similarly to 4a"}
    ]},
    {"smiles": "CC(C)C[C@H](NC(=O)[C@H](Cc1ccc(CN)cc1)NC(=O)[C@H](Cc1ccccc1)N=[N+]=[N-])C(=O)N[C@H](/C=C/S(C)(=O)=O)Cc1ccc(CN)cc1", "note": "[compound 12]", "values": [
      {"measurement": "Inhibition/labeling of proteasome active sites in extracts", "setting": "[8]", "value": "most potent inhibitor in extracts"},
      {"measurement": "Inhibition of cathepsins in cells", "setting": "[7]", "value": "slightly more potent inhibitor of cathepsins"}
    ]},
    {"smiles": "CC(C)C[C@@H](/C=C/S(C)(=O)=O)NC(=O)[C@H](CC(C)C)NC(=O)[C@H](Cc1ccc(N)cc1)NC(=O)[C@H](Cc1ccccc1)N=[N+]=[N-]", "note": "[compound 16]", "values": [
      {"measurement": "IC50 (Chym-L)/IC50 (Tr-L)", "setting": "[1]", "value": "<0.00017"}
    ]},
    {"smiles": "CC1=CC(C)=[N+]2C1=C(CCCCc1cn([C@@H](Cc3ccccc3)C(=O)N[C@@H](CC(C)C)C(=O)N[C@@H](CC(C)C)C(=O)N[C@H](/C=C/S(C)(=O)=O)Cc3ccc(CN)cc3)nn1)c1c(C)cc(C)n1[B-]2(F)F", "note": "[compound 19, Bodipy-triazole-Phe-Leu-Leu-Phe(4-CH2NH2)VS TFA Salt]", "values": [
      {"measurement": "Inhibition/labeling of proteasome active sites in extracts", "setting": "[8]", "value": "reacted with β2 and β5 subunits"}
    ]},
    {"smiles": "CC1=CC(C)=[N+]2C1=C(CCCCc1cn([C@@H](Cc3ccccc3)C(=O)N[C@@H](Cc3ccc(CN)cc3)C(=O)N[C@@H](CC(C)C)C(=O)N[C@H](/C=C/S(C)(=O)=O)Cc3ccc(CN)cc3)nn1)c1c(C)cc(C)n1[B-]2(F)F", "note": "[compound 20]", "values": [
      {"measurement": "Inhibition/labeling of proteasome active sites in extracts", "setting": "[8]", "value": "reduced the specificity"}
    ]},
    {"smiles": "O=C(CCCCCCC(=O)Nc1ccccc1)NO", "note": "[varinostat, reference compound]", "values": [
      {"measurement": "Viability", "setting": "RPMI-8226 cells [5]; 1 µM, 48 h treatment, single agent", "value": "38.6 ± 0.5", "unit": "%"}
    ]}
  ]
}
